From ChEMBL document CHEMBL1152423, “Development of N-[11C]methylamino 4-hydroxy-2(1H)-quinolone derivatives as PET radioligands for the glycine-binding site of NMDA receptors” (Bioorg Med Chem, 2009) come the findings set out here.

Data set [1] in a line: Plasma protein binding in rat at 0.67 to 0.89 […] after 30 mins by ultrafiltration. The conditions noted are these: read-out: PPB (converted). The data set is classed as ADME, cell-free. In short, it runs like this:
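Rat serum was diluted 10-fold in 66 mM phosphate buffer (pH 7.4) containing [11C]radioligand (0.67–0.89 MBq) and incubated 30 min at 30 °C. It was then ultrafiltered by centrifugation at 2000 rpm for 15 min. Radioactivity in whole plasma and in filtrate was counted to give % bound (mean, n=3).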

The nature of data set [2]: n-Octanol-sodium phosphate buffer partition coefficient, log D at pH 7.4 after 15 mins by shake-flask method. The data set is classed as physicochemical. In short, it runs like this: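 Compound (1–2 mg) was shaken 15 min at ambient temperature in n-octanol and 10 mM phosphate buffer (pH 7.4). The mixture was centrifuged at 2500 rpm for 5 min, and both layers were analysed by HPLC (n=3).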

In data set [3] the target is Glutamate NMDA receptor. Briefly: Displacement of [3H]MDL-105519 from glycine binding site of NMDA receptor in rat cortical membrane by liquid scintillation counting. The data set is classed as cell membranes. The procedure, abridged:
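Washed rat cortical membranes in 50 mM Tris–HCl (pH 8.0) were incubated 45 min at 4 °C with [3H]MDL-105,519 (2 nM) plus buffer or displacer. Nonspecific binding was defined with excess unlabeled glycine. Samples were filtered on GF/B, washed three times with ice-cold buffer, and counted by liquid scintillation. Ki came from three determinations, each in triplicate.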
(In a radioligand displacement assay an active substance lowers the binding of a labelled ligand.)

Data set [4] deals with Cerebellum. The experiment in a line: Biodistribution in ddY mouse cerebellum assessed per gram of tissue at 7.4 MBq, iv after 1 min by gamma counting. Type of data set: ADME, organism-based. The conditions noted are these: in vivo. In short, it runs like this: (§1)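 ddY mice (35–45 g) received about 7.4 MBq of [11C]radioligand in 0.2 ml into the tail vein and were decapitated at 1 or 30 min. Blood, cerebrum and cerebellum were gamma-counted with decay correction and expressed as % injected dose/g; tissue/blood ratios were derived. n=3 or 5.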

The nature of data set [5]: Biodistribution in ddY mouse cerebrum assessed per gram of tissue at 7.4 MBq, iv after 30 mins by gamma counting. The data set is classed as ADME, organism-based. The conditions noted are these: in vivo, 0.5 h. The procedure, abridged: as §1
Data set [6] in a line: Ratio of drug level in cerebellum to blood of ddY mouse at 7.4 MBq, iv after 30 mins. Type of data set: ADME, organism-based. In short, it runs like this:
as §1

In data set [7] the test system is Cerebellum. Briefly: Biodistribution in ddY mouse cerebellum assessed per gram of tissue at 7.4 MBq, iv after 30 mins by gamma counting. The conditions noted are these: in vivo, 0.5 h. The data set is classed as ADME, organism-based. The procedure, abridged:
as §1

For data set [8], the system named is Blood. The experiment in a line: Biodistribution in ddY mouse blood assessed per gram of tissue at 7.4 MBq, iv after 30 mins by gamma counting. Type of data set: ADME, organism-based. The conditions noted are these: in vivo, 0.5 h. In short, it runs like this:
as §1

For data set [9], the system named is Blood. Briefly: Biodistribution in ddY mouse blood assessed per gram of tissue at 7.4 MBq, iv after 1 min by gamma counting. Type of data set: ADME, organism-based. The conditions noted are these: in vivo. In short, it runs like this:
as §1

Data set [10] can be described thus: Ratio of drug level in cerebellum to blood of ddY mouse at 7.4 MBq, iv after 1 min. Type of data set: ADME, organism-based. The procedure, abridged: as §1
A short description of data set [11]: Biodistribution in ddY mouse cerebrum assessed per gram of tissue at 7.4 MBq, iv after 1 min by gamma counting. The conditions noted are these: in vivo. The data set is classed as ADME, organism-based. The procedure, abridged: as §1
A short description of data set [12]: Ratio of drug level in cerebrum to blood of ddY mouse at 7.4 MBq, iv after 1 min. The data set is classed as ADME, organism-based. In short, it runs like this: as §1
Data set [13] in a line: Ratio of drug level in cerebrum to blood of ddY mouse at 7.4 MBq, iv after 30 mins. The data set is classed as ADME, organism-based. The procedure, abridged:
as §1

For data set [14], the target named is Glutamate NMDA receptor. The experiment in a line: Binding affinity to glycine binding site of NMDA receptor in rat brain. Type of data set: tissue-based.
Data set [15] deals with T1, Glutamate NMDA receptor (Rattus norvegicus) (UniProt P35439+Q00959+Q00960+Q00961+Q62645+Q8VHN2+Q9R1M7). The experiment in a line: Binding affinity to glycine binding site of NMDA receptor in hippocampus of rat brain by autoradiography. The data set is classed as tissue-based. The conditions noted are these: tested as the 11C-labelled form. In short, it runs like this: (§2)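 Rat brain sagittal sections were preincubated 30 min at 25 °C in 50 mM Tris–HCl (pH 7.4), then incubated 30 min at 25 °C with the [11C]radioligand (1.59–2.13 nM). Sections were rinsed twice for 3 min in cold buffer, dipped in cold water, dried, and exposed to imaging plates for 60 min. Nonspecific binding was taken with the corresponding unlabeled ligand; specific binding is given per region.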

In data set [16] the target is T1, Glutamate NMDA receptor (Rattus norvegicus). Briefly: Binding affinity to glycine binding site of NMDA receptor in hippocampus of rat brain by autoradiography in presence of glycine-site antagonist L-703717. The conditions noted are these: tested as the 11C-labelled form. The data set is classed as tissue-based. The procedure, abridged: (§3)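 Hippocampal binding on rat brain slices: 30 min at 25 °C in 50 mM Tris–HCl (pH 7.4) with [11C]radioligand (1.59–2.13 nM), with or without a glycine-site drug (agonists at 1 mM). Slices were rinsed, dried and exposed to imaging plates for 60 min. PSL with drug was divided by PSL without drug to give % total binding, averaged over at least triplicate sections from three animals.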

Data set [17] shares this target. The experiment in a line: Binding affinity to glycine binding site of NMDA receptor in hippocampus of rat brain by autoradiography in presence of glycine. The data set is classed as tissue-based. The conditions noted are these: tested as the 11C-labelled form. The procedure, abridged:
as §3

For data set [18] the target is unchanged. Briefly: Binding affinity to glycine binding site of NMDA receptor in cerebral cortex of rat brain by autoradiography. Conditions: tested as the 11C-labelled form. The data set is classed as tissue-based. The procedure, abridged: as §2
Data set [19] shares this target. Briefly: Binding affinity to glycine binding site of NMDA receptor in hippocampus of rat brain by autoradiography in presence of glycine-site agonist D-serine. The data set is classed as tissue-based. The conditions noted are these: tested as the 11C-labelled form. In short, it runs like this: as §3
Data set [20] shares this target. The experiment in a line: Binding affinity to glycine binding site of NMDA receptor in cerebellum of rat brain by autoradiography. The data set is classed as tissue-based. Conditions: tested as the 11C-labelled form. The procedure, abridged: as §2
For data set [21] the target is unchanged. The experiment in a line: Binding affinity to glycine binding site of NMDA receptor in thalamus of rat brain by autoradiography. The data set is classed as tissue-based. Conditions: tested as the 11C-labelled form. The procedure, abridged: as §2
The target is the same in data set [22]. Briefly: Binding affinity to glycine binding site of NMDA receptor in hippocampus of rat brain by autoradiography in presence of glycine-site antagonist methoxy-MDL-104653. The data set is classed as tissue-based. Conditions: tested as the 11C-labelled form. The procedure, abridged: as §3
Data set [23] shares this target. Briefly: Binding affinity to glycine binding site of NMDA receptor in striatum of rat brain by autoradiography. The data set is classed as tissue-based. Conditions: tested as the 11C-labelled form. The procedure, abridged:
as §2

Data set [24] has the same target. The experiment in a line: Binding affinity to glycine binding site of NMDA receptor in hippocampus of rat brain by autoradiography in presence of glycine-site antagonist MDL-105519. The data set is classed as tissue-based. Conditions: tested as the 11C-labelled form. In short, it runs like this:
as §3

Active and inactive are the calls of the source. No cut-off for these calls is given here.

Take `COc1ccc(Cc2cccc(-c3c(O)c4ccc(Cl)cc4[nH]c3=O)c2)cc1`: the fraction unbound at 0.5 h in data set [1] is 0.06. Further, the pH-dependent lipophilicity (logD) (in general, lipophilicity at a set pH, counting ionised and neutral species) at 0.25 h in data set [2] turned out to be 3.47. The Ki (usually a measure of affinity in units of concentration, obtained from inhibition or displacement) in data set [3] turned out to be 0.00512 µM.

As to `COc1cccc(-c2c(O)c3c(N(C)C)cc(Cl)cc3[nH]c2=O)c1`, in [3], affinity was put at a Ki of 0.566 µM.

Molecule `CCc1cc(Cl)cc2[nH]c(=O)c(-c3cccc(N(C)C)c3)c(O)c12` displayed an inhibition constant Ki in [3] of 0.0343 µM. Against the preceding molecule, the Ki is about 17-fold lower.

Consider `CCc1cc(Cl)cc2[nH]c(=O)c(-c3cccc(O[11CH3])c3)c(O)c12`, for which the Drug uptake in data set [4] is listed as 0.72 %ID; in data set [5], 0.32 %ID/g; in [7] it was 0.44 %ID/g; in [8], 10.66 %ID/g; in [9], 29.16 %ID; in [11] it was 0.5 %ID. In addition, the Kp (as a rule, the ratio of the level in a tissue or fluid to that in plasma or blood) at 0.5 h in data set [6] stood at 0.042; in data set [13] it was 0.03. Further, the Kp at 1 min in data set [10] was 0.026; in data set [12], 0.018.

Molecule `CCc1cc(Cl)cc2[nH]c(=O)c(-c3cccc(OC)c3)c(O)c12` registered a Ki in [14] of 0.0072 µM. Besides, the fraction unbound at 0.5 h in data set [1] is 0.06.

In the case of `CNc1ccc(Cc2cccc(-c3c(O)c4ccc(Cl)cc4[nH]c3=O)c2)cc1`, the Activity in [15] is 70%; in data set [16], 58%; in data set [17], 46%; in data set [19], 46%; in data set [20], 30%; in [22], 58%. Also, the Activity in data set [24] was 58%. The outcome in data set [18], in [21] and in [23] was Active. Besides, in data set [2], the logD at 0.25 h came out at 3. For the same molecule, in [3], the Ki is 0.0117 µM.

In the case of `[11CH3]Nc1ccc(Cc2cccc(-c3c(O)c4ccc(Cl)cc4[nH]c3=O)c2)cc1`, the Drug uptake in data set [4] is 0.48 %ID; in data set [5], 0.17 %ID/g; in data set [7], 0.23 %ID/g; in [8], 3.93 %ID/g; in data set [9] it was 13.08 %ID; in data set [11], 0.4 %ID. Further, the results for the Kp at 0.5 h in data set [6] and in data set [13] were 0.058 and 0.043, respectively. Further, the Kp at 1 min stood at 0.037 in data set [10] and 0.031 in data set [12].

Molecule `COc1cccc(-c2c(O)nc3cc(Cl)ccc3c2O)c1` showed an inhibitory constant (Ki) in data set [14] of 0.167 µM.
